Compound activity as filed in PubChem.
Hits are enriched below; roughly 1.7% of the tested compounds scored in any of these assays.
DNMT1 block = DNMT1 (human) enzyme inhibition; DNMT1 molecular beacon, Hinp1I cleavage, fluorescence; inhibition (reported as % activation of signal), % at 10 µM; hit rate 0.83% among 360,000; AID 588458; in the data active means inhibition above about 50%
Scp1 inh = blocks human Scp-1 phosphatase activity; Q9GZU7; hit rate 0.88% among 340,000; AID 493091; Recombinant Scp1, phosphopeptide, malachite green phosphate absorbance; inhibition, % at 20 µM;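 active means inhibition above about 50% at 20 µM, limit read from the data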
Target sequence (Q9GZU7 76-261 limits assumed): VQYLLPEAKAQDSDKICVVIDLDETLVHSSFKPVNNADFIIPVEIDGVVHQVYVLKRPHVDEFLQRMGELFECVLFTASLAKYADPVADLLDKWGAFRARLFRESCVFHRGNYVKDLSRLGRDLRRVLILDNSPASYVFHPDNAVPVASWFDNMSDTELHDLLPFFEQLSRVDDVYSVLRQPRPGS
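Times: enzyme reaction 45 min at room temperature, colour 5 min, stabilisation 30 min. Material: SCP-1 catalytic fragment, aa 76-261. Medium: Acidic Tris acetate buffer with magnesium and detergent. Signal: colorimetric free-phosphate detection, absorbance 630 nm. Read-out basis: % inhibition of SCP-1 phosphate liberation. Reagent: Phosphorylated 17-residue peptide substrate.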
SUMO1 PPI mod = modulators of human SUMO1-mediated protein-protein interactions; P63165; SUMO1 binding to a labelled peptide, TR-FRET, 1 h; inhibition, % at 20 µM; hit rate 0.33% among 360,000; AID 602429; in the data active means inhibition above about 37%
Target sequence (P63165 whole entry, looked up): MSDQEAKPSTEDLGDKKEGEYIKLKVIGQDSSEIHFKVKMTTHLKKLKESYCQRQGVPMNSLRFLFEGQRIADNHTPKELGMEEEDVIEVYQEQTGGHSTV
LMPTP inh = blocks human LMPTP phosphatase | P24666 | recombinant LMPTP-A, OMFP fluorogenic substrate, fluorescence intensity | inhibition, % at 20 µM | hit rate 0.22% among 360,000;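 active means compounds that cut the enzyme signal by at least half of the control window in the single-dose screen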
Target sequence (P24666 whole entry, looked up): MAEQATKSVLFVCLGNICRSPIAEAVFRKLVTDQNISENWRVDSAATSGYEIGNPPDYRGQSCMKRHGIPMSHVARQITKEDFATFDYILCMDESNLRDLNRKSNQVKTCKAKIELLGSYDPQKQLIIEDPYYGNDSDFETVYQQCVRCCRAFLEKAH
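Test system – LMPTP-A phosphatase enzyme · Quantity – 0.625 nM LMPTP-A final · Reagent – OMFP substrate, 400 µM final · Dosing – one test concentration per compound, 20 µM, with 3% DMSO overall · Timing – 50 min enzyme reaction at room temperature, protected from light · Detection – fluorescence intensity · Controls – substrate-only low control, DMSO enzyme-plus-substrate high control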
STEP block = STEP (human) phosphatase inhibition | recombinant STEP, OMFP fluorogenic substrate, fluorescence | inhibition, % at 20 µM | hit rate 0.25% among 360,000;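 active means inhibition at 20 µM, scaled per plate between control wells, above about 37%, limit read from the data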
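System: isolated STEP enzyme; schedule: 20 min enzyme reaction at room temperature, protected from light; medium: Bis-Tris buffer pH 6.0, 2.5 mM DTT, 0.005% Tween 20; signal: fluorescence, 480/540 nm; dosing: single compound dose of 20 µM, 1% DMSO final; also added: OMFP substrate, 25 µM final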
Each line names hits and unclear results; the compound was inactive in the other large screens; ! = not active in a repeat.

CCc1ccc(NC(=O)Cn2cnc3c(=O)n(C)c(=O)n(C)c32)cc1	none
O=c1nc2s/c(=C\c3ccco3)c(=O)n2nc1Cc1ccc(F)cc1	Scp1 inh 77.4
COc1cc(NC(=O)c2ccc(CNc3c(N4CCOCC4)c(=O)c3=O)cc2)cc(OC)c1	SUMO1 PPI mod 43
Cc1ccccc1CN1C(=O)C(C)S/C1=N/N=C/c1ccco1 (stereo unspecified)	none
CC(=O)c1cccc(NC(=O)Cn2nc(-c3ccccc3Cl)ccc2=O)c1	none
O=C(c1ccc(Br)o1)N1CCN(c2ccc3nnc(-c4ccc(F)cc4)n3n2)CC1	SUMO1 PPI mod 49
Cn1c(N)c(C(=O)COC(=O)COc2ccc(Br)cc2)c(=O)n(C)c1=O	SUMO1 PPI mod 40.3
Cc1cc(/C=N/NC(=O)C(O)(c2ccccc2)c2ccccc2)c(C)n1-c1cccc(C(=O)O)c1	DNMT1 block 53.9
Cc1cccc(NC(=O)C2CCCN(S(=O)(=O)c3cccs3)C2)c1C (stereo unspecified)	none
O=C(COc1ccc(Br)cc1)NCC1COc2ccccc2O1 (stereo unspecified)	none
Oc1ccc(Nc2nc3ccccc3nc2Nc2ccc(O)cc2)cc1	Scp1 inh 60
Cc1cc(C)c2nc(C)cc(N/N=C/c3ccc(O)cc3)c2c1	DNMT1 block 62, LMPTP inh 69
C/C=C\C=C/C(=O)Nc1cccc(C2=NOC3(C2)C[C@H](C(N)=O)N(C(=O)CC)C3)c1 (stereo partly specified)	none
FC(F)(F)c1ccc(Cl)c(NC(=S)NC2CC2)c1	none
C#CCOc1ccc(/C=C2/C(=O)N(c3cccc(C(=O)O)c3)N=C2C)cc1OC	Scp1 inh 58.1
CO[C@@]1(NC(=O)CSCC#N)C(=O)N2C(C(=O)O)=C(CSc3nnnn3C)CS[C@@H]21	DNMT1 block 66.3, Scp1 inh 64.6
O=C(COC(=O)CCC(=O)c1ccc(F)cc1)Nc1ccc2[nH]c(=O)[nH]c2c1	SUMO1 PPI mod 39
CCOc1ccc(CCNC(=O)CN2C(=O)NC3(CCCCCC3)C2=O)cc1OCC	SUMO1 PPI mod 47.6
Cc1cc(N2CCN(C(C(=O)NC3CCCC3)c3ccc(-c4ccccc4)cc3)CC2)c2ccccc2n1 (stereo unspecified)	LMPTP inh 94 (no result: DNMT1 block, Scp1 inh, STEP block)
Cc1cccc(NC(=O)CSc2nc(=O)n(CCN3CCOCC3)c3c2CCCC3)c1C	none
O=C(O)c1cccc(-n2sc3ccccc3c2=O)c1	Scp1 inh 88
O=C(O)CCN1C(=O)/C(=C/c2cn(-c3ccccc3)nc2-c2cccs2)SC1=S	LMPTP inh 81, STEP block 74
O=C(O)c1cc(-c2ccco2)nc2ccc(Br)cc12	DNMT1 block 106!, Scp1 inh 80!, SUMO1 PPI mod 57!, STEP block 66!
CCNC(=O)C1(C)CCN(C(=O)c2ccc(OC)c(OC)c2)C1 (stereo unspecified)	none (no result: Scp1 inh)
c1coc(-c2nnc(-c3ccco3)nn2)c1	DNMT1 block 116, Scp1 inh 71, SUMO1 PPI mod 92, STEP block 91
O=C(O)/C(=C\c1ccc(Cl)c([N+](=O)[O-])c1)c1ccc(S(=O)(=O)N2CCCC2)s1	DNMT1 block 72, Scp1 inh 66
CCN(CC)CCCNc1ccc2ncn3c4ccc(O)cc4c(=O)c1c23	DNMT1 block 133.4
O=C1NC(=S)S/C1=C\c1ccc(SCc2ccco2)o1	DNMT1 block 103, Scp1 inh 77, SUMO1 PPI mod 83, LMPTP inh 76, STEP block 50
c1ccc(-c2nnc(-c3ccco3)o2)cc1	none
C#CCOc1ccc(/C=C2/C(=O)N(c3ccc(S(N)(=O)=O)cc3)N=C2C)cc1OC	none (no result: Scp1 inh)
COc1cccc(CN2CCNC(=O)C2CC(=O)N(C)C2CCCCC2)c1 (stereo unspecified)	none
COc1cc2sc3ccc(-c4ccc(N(C)C)nc4)cc3c(=O)c2cc1OC	none (no result: DNMT1 block, SUMO1 PPI mod, LMPTP inh, STEP block)
Cc1c2ccncc2cc2c1[nH]c1ccccc12	LMPTP inh 55
O=C1/C(=C/c2ccc([N+](=O)[O-])cc2)CCC1C1CCCC1 (stereo unspecified)	none
CCc1ccc(N2C(=O)CC(N3CCN(Cc4ccc5c(c4)OCO5)CC3)C2=O)cc1 (stereo unspecified)	none
C=CCn1c(SCC(=O)c2ccc(O)c(O)c2)nnc1-c1cccnc1	Scp1 inh 72.5
Cc1ccc(-n2nnnc2SCC(=O)Nc2ccc3c(c2)COC3=O)cc1C	SUMO1 PPI mod 40.2
O=C1/C(=C/C=C/c2ccco2)SC(=S)N1NS(=O)(=O)c1ccccc1	DNMT1 block 87, Scp1 inh 82, SUMO1 PPI mod 112, LMPTP inh 62, STEP block 43
O=c1oc2ccccc2n1CCn1c2ccccc2c2nc3ccccc3nc21	DNMT1 block 62, LMPTP inh 73
O=c1[nH]c(Nc2ccc(F)cc2)cc2ccccc12	none
Cc1cc(N2CCCC2)nc(-c2ccccc2O)n1	SUMO1 PPI mod 69
CCOc1ccc(NC(=O)c2ccc(CNc3c(NC4CCCCC4)c(=O)c3=O)cc2)cc1	DNMT1 block 55.7
O=C(CCN1C(=O)/C(=C/c2ccc(F)cc2)SC1=S)NC1C=CS(=O)(=O)C1 (stereo unspecified)	none
O=C(O)CN1C(=O)CC(c2ccccc2)CC1=O	none
COc1ccc2nc(NC(=O)c3cc(C)oc3C)sc2c1	none
CC(C)(C)c1cc(-c2csc(Nc3ccccc3)[n+]2Cc2ccc(C(=O)O)cc2)cc(C(C)(C)C)c1O	SUMO1 PPI mod 42
O=C(COC(=O)c1ccc(Cl)c(S(=O)(=O)N2CCOCC2)c1)Nc1ccc2[nH]c(=O)[nH]c2c1	SUMO1 PPI mod 84
CCCCCCC(=O)Nc1nc(C)c(-c2csc(Nc3cc(OC)ccc3OC)n2)s1	SUMO1 PPI mod 70
Cc1cc(-c2nn(-c3ccccc3)cc2/C=C2\SC(N)=NC2=O)ccc1OC(C)C	none
O=C(COc1ccc(Br)cc1)NNC(=O)Cc1ccc(S(=O)(=O)N2CCOCC2)s1	none
COc1cc(N=c2ssnc2Cl)c(OC)cc1Cl	LMPTP inh 48!
COc1ccc(C2N(c3ccc4c(c3)OCCO4)C(=O)C2(F)F)cc1OC (stereo unspecified)	none
COc1ccc(C2NC(=S)NC(C)=C2C(=O)Nc2ccccn2)cc1 (stereo unspecified)	SUMO1 PPI mod 57
CC(=O)Oc1cc(C(=O)OCC(=O)N2CCc3ccccc3C2)cc(OC(C)=O)c1OC(C)=O	Scp1 inh 53
COc1ccc(C(=O)NCc2ccc3c(c2)OCO3)cc1S(=O)(=O)N1CCCC1	none
CC(=O)N1c2ccc(S(=O)(=O)N3CCCC3C(=O)NCc3ccccc3Cl)cc2CC1C (stereo unspecified)	none
Cc1ccc(NC(=O)N/C=C/c2ccco2)cc1C	DNMT1 block 57
CCN(CC)C(=O)c1ccc(/C=C/c2c[nH]c3ccccc23)[n+](C)c1	none
Cc1noc(C)c1NC(=O)N(C)C[C@H]1Oc2c(NC(=O)NC(C)C)cccc2C(=O)N([C@H](C)CO)C[C@@H]1C	none
Cc1cccc(NC(=O)c2ccc(S(=O)(=O)N3CC(C)OC(C)C3)cc2)n1 (stereo unspecified)	none
Cc1ccc2nc(N3C(=O)C(O)=C(C(=O)c4cc5ccccc5o4)C3c3cccs3)sc2c1 (stereo unspecified)	DNMT1 block 78
